In ChEMBL document CHEMBL4184143 (J Med Chem, 2017):

Experiments:
[1] = biological target: T1, Bromodomain-containing protein 4 (Homo sapiens, UniProt O60885); assay: Inhibition of FAM-labeled ZBA248 binding to recombinant human N-terminal His6-tagged BRD4 bromodomain 2 (333 to 460 residues) expressed in Rosetta2 DE3 cells after 30 mins by Flourescence polarization assay; assay type: biochemical
Mus musculus [2] = assay: Toxicity in SCID mouse implanted with human MDA-MB-231 cells assessed as weight loss at 40 mg/kg, po qd measured 2 to 3 times weekly during treatment and weekly post dose; assay type: organism-based; settings: in vivo
Method in brief: (§1)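 At ~100 mm3, mice were randomized to treatment or vehicle control. Tumors were measured by electronic calipers. Animals were checked daily for signs of toxicity and weighed 2–3 times weekly on treatment, then at least weekly afterwards.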

[3] = AUC (0 to t) in Sprague-Dawley rat at 25 mg/kg, po by LC/MS method; assay type: ADME, organism-based; settings: in vivo
Method in brief: (§2)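 Sprague Dawley rats were dosed iv at 5 mg/kg or orally at 25 mg/kg, with compound dissolved in 20% (v/v) PCP/70% (v/v) PBS vehicle. Blood was drawn by catheter at 0, 5, 15, 30 min and 1, 2, 4, 6, 8, 24 h and spun to plasma, which was stored at −80 °C. Plasma drug was quantified by a validated LC–MS/MS method, and parameters were derived noncompartmentally.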

[4] = AUC (0 to t) in Sprague-Dawley rat at 5 mg/kg, iv by LC/MS method; assay type: ADME, organism-based; settings: in vivo; method in brief: as §2
[5] = Volume of distribution at steady state in Sprague-Dawley rat at 5 mg/kg, iv by LC/MS method; assay type: ADME, organism-based; settings: in vivo, read-out: Vdss
[6] = Clearance in Sprague-Dawley rat at 5 mg/kg, iv by LC/MS method; assay type: ADME, organism-based; settings: in vivo
[7] = Half life in SCID mouse at 25 mg/kg, po by LC/MS method; assay type: ADME, organism-based; settings: in vivo
[8] = Half life in Sprague-Dawley rat liver microsomes at 1 uM by LC/MS method; assay type: ADME, microsome
[9] = biological target: T2, Bromodomain-containing protein 2 (Homo sapiens, UniProt P25440); assay: Binding affinity to human partial length BRD2 bromodomain 1 long isoform (72 to 205 residues) expressed in bacterial expression system by BROMOscan assay
[10] = biological target: T2, Bromodomain-containing protein 2; assay: Binding affinity to human partial length BRD2 bromodomain 2 isoform 1 (349 to 460 residues) expressed in bacterial expression system by BROMOscan assay
[11] = biological target: Bromodomain-containing protein 3 (Homo sapiens, UniProt Q15059); assay: Binding affinity to human partial length BRD3 bromodomain 2 (G306 to P416 residues) expressed in bacterial expression system by BROMOscan assay
[12] = biological target: T1, Bromodomain-containing protein 4; assay: Binding affinity to human partial length BRD4 bromodomain 1/2 long isoform (N44 to E460 residues) expressed in bacterial expression system by BROMOscan assay
[13] = biological target: T3, Bromodomain testis-specific protein (Homo sapiens, UniProt Q58F21); assay: Binding affinity to human partial length BRDT bromodomain 1 isoform b (N21 to E137 residues) expressed in bacterial expression system by BROMOscan assay
[14] = biological target: T3, Bromodomain testis-specific protein; assay: Binding affinity to human partial length BRDT bromodomain 1/2 isoform b (K250 to E382 residues) expressed in bacterial expression system by BROMOscan assay
CREB-binding protein = CREB-binding protein (Homo sapiens, UniProt Q92793); assay: Binding affinity to human partial length CREBBP (R1081 to G1197 residues) expressed in bacterial expression system by BROMOscan assay
[15] = biological target: ATPase family AAA domain-containing protein 2 (Homo sapiens, UniProt Q6PL18); assay: Binding affinity to human partial length ATAD2A (Q981 to R1108 residues) expressed in bacterial expression system by BROMOscan assay
[16] = biological target: Bromodomain adjacent to zinc finger domain protein 2B (Homo sapiens, UniProt Q9UIF8); assay: Binding affinity to human partial length BAZ2B (S2054 to S2168 residues) expressed in bacterial expression system by BROMOscan assay
[17] = biological target: Bromodomain-containing protein 1 (Homo sapiens, UniProt O95696); assay: Binding affinity to human partial length BRD1 (E556 to A688 residues) expressed in bacterial expression system by BROMOscan assay
Peregrin = Peregrin (Homo sapiens, UniProt P55201); assay: Binding affinity to human partial length BRPF1 (E627 to G740 residues) expressed in bacterial expression system by BROMOscan assay
[18] = biological target: Nucleosome-remodeling factor subunit BPTF (Homo sapiens, UniProt Q12830); assay: Binding affinity to human partial length FALZ (S2791 to H2911 residues) expressed in bacterial expression system by BROMOscan assay
Protein polybromo-1 [19] = biological target: T4, Protein polybromo-1 (Homo sapiens, UniProt Q86U86); assay: Binding affinity to human partial length PBRM1 bromodomain 2 (S178 to E291 residues) expressed in bacterial expression system by BROMOscan assay
Protein polybromo-1 [20] = biological target: T4, Protein polybromo-1; assay: Binding affinity to human partial length PBRM1 bromodomain 5 (S645 to D766 residues) expressed in bacterial expression system by BROMOscan assay
[21] = biological target: SWI/SNF-related matrix-associated actin-dependent regulator of chromatin subfamily A member 2 (Homo sapiens, UniProt P51531); assay: Binding affinity to human partial length SMARCA2 (S1377 to Q1486 residues) expressed in bacterial expression system by BROMOscan assay
[22] = biological target: Bromodomain and WD repeat-containing protein 1 (Homo sapiens, UniProt Q9NSI6); assay: Binding affinity to human partial length WDR9 bromodomain 2 (A1310 to E1430 residues) expressed in bacterial expression system by BROMOscan assay
[23] = biological target: Bromodomain adjacent to zinc finger domain protein 2A (Homo sapiens, UniProt Q9UIF9); assay: Binding affinity to human partial length BAZ2A (M1792 to L1905 residues) expressed in bacterial expression system by BROMOscan assay
HCC1143 = assay: Cytotoxicity against human HCC1143 cells assessed as cell growth inhibition after 4 days by WST-8 assay; assay type: functional, cell-based; settings: HCC1143, 96 h
Method in brief: (§3)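 Breast cancer cells were seeded at 3,000 cells/well, treated with serially diluted compound in medium and cultured for 4 days. Growth was read by WST-8 (10% v/v final, 1–3 h) at 450 nm. Readings were normalized to DMSO-treated cells, and IC50 was obtained by nonlinear regression.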

HCC1937 = assay: Cytotoxicity against human HCC1937 cells assessed as cell growth inhibition after 4 days by WST-8 assay; assay type: functional, cell-based; settings: HCC1937, 96 h; method in brief: as §3
Mus musculus [24] = assay: Toxicity in SCID mouse implanted with human MV-411 cells assessed as weight loss at 50 mg/kg, po qd measured 2 to 3 times weekly during treatment and weekly post dose; assay type: organism-based; settings: in vivo; method in brief: as §1
MV4-11 = assay: Induction of apoptosis in human MV4-11 cells assessed as upregulation of cleaved PARP protein level after 24 hrs by Western blot method; assay type: functional, cell-based
Method in brief: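 MV4;11 cells were exposed to compound for 24 h and lysed in RIPA buffer with protease inhibitors. Lysates were separated on 4–20% SDS-PAGE, blotted to PVDF and probed for PARP, cleaved PARP and p21, with β-actin as loading control.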

T4 sequence (Q86U86 whole entry, the tested form may be a part): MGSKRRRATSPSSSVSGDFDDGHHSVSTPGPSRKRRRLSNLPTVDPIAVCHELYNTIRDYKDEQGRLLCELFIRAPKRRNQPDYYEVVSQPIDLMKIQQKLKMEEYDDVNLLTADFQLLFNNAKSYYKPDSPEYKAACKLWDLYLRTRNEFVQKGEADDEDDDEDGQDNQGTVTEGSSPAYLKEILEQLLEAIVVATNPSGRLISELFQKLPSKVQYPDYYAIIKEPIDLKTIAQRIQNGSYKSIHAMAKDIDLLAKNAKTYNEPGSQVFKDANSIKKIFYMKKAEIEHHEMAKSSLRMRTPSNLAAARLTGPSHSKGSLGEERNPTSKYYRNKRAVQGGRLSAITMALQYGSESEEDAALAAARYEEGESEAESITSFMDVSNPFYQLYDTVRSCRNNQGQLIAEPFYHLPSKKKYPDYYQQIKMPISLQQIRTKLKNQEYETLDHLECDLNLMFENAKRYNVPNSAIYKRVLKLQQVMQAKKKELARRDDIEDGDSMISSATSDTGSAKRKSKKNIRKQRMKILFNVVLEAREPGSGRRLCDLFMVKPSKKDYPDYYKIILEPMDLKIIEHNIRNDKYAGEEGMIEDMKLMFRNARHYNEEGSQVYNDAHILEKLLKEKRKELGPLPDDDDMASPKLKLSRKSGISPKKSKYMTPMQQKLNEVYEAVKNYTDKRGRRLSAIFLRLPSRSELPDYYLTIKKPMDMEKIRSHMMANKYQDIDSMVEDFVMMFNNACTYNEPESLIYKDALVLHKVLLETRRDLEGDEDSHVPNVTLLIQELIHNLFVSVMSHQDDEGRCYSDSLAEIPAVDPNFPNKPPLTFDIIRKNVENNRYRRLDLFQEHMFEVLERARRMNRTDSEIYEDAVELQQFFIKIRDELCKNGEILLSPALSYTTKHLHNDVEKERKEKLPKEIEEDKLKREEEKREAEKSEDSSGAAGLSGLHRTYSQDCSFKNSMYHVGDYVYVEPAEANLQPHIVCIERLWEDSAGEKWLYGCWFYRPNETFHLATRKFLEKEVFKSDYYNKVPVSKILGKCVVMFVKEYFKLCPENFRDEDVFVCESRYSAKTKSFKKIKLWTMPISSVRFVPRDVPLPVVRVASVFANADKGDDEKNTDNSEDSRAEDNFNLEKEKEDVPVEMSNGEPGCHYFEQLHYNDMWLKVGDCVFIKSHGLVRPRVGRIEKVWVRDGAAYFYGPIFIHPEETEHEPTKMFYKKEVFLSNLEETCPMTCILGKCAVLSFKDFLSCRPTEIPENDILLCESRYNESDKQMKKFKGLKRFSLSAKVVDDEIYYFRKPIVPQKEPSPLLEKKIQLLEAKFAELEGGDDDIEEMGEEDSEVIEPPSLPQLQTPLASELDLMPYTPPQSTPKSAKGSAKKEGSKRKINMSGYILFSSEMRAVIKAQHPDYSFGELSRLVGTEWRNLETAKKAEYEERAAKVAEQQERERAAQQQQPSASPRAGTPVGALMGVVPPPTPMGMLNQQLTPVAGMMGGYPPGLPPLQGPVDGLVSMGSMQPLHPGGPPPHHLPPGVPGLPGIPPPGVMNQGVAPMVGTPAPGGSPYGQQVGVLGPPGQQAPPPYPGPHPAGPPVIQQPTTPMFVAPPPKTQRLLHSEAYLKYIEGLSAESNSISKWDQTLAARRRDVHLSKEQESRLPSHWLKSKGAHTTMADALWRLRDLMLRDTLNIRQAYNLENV
T2 sequence (P25440 whole entry, the tested form may be a part, canonical isoform): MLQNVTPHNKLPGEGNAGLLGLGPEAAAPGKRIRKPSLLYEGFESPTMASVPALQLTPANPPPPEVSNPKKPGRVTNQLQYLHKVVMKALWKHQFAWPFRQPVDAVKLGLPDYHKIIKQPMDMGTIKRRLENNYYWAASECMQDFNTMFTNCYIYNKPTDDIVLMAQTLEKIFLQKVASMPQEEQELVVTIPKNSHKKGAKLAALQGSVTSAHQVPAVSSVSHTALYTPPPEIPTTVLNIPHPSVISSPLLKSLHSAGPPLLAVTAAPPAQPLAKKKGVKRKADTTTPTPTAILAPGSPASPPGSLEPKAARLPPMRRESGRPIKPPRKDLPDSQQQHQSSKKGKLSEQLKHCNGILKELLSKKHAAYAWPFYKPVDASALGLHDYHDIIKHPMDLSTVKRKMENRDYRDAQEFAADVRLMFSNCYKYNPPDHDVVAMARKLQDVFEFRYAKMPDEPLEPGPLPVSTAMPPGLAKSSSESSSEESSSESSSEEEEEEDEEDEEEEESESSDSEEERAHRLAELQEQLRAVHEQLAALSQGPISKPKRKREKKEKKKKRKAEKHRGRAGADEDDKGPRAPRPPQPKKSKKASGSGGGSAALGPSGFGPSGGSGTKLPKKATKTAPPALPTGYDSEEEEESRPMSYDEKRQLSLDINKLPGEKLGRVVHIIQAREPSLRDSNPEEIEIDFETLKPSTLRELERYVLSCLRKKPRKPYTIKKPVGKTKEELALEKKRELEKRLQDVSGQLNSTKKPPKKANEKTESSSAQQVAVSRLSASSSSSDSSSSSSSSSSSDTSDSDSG
Bromodomain-containing protein 3, sequence (Q15059 whole entry, the tested form may be a part, canonical isoform): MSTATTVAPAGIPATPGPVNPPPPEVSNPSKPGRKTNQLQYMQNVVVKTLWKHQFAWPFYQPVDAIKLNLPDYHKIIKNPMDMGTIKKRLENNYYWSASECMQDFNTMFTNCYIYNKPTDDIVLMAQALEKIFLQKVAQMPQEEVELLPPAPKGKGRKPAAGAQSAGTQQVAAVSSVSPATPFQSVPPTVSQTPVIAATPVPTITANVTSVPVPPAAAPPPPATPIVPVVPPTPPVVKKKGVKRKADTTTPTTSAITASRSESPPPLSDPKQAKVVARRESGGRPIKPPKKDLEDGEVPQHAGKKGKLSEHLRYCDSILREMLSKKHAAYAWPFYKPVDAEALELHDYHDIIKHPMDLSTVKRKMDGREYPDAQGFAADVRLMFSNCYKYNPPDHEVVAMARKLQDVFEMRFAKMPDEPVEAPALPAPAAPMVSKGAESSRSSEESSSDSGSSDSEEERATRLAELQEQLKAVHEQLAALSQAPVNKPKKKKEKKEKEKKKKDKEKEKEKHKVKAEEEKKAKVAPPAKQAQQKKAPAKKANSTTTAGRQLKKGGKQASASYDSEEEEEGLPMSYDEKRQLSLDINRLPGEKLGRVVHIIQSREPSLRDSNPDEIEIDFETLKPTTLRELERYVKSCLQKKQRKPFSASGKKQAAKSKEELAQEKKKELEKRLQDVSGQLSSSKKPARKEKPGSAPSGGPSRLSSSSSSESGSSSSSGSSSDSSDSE
Bromodomain adjacent to zinc finger domain protein 2A, sequence (Q9UIF9 whole entry, the tested form may be a part): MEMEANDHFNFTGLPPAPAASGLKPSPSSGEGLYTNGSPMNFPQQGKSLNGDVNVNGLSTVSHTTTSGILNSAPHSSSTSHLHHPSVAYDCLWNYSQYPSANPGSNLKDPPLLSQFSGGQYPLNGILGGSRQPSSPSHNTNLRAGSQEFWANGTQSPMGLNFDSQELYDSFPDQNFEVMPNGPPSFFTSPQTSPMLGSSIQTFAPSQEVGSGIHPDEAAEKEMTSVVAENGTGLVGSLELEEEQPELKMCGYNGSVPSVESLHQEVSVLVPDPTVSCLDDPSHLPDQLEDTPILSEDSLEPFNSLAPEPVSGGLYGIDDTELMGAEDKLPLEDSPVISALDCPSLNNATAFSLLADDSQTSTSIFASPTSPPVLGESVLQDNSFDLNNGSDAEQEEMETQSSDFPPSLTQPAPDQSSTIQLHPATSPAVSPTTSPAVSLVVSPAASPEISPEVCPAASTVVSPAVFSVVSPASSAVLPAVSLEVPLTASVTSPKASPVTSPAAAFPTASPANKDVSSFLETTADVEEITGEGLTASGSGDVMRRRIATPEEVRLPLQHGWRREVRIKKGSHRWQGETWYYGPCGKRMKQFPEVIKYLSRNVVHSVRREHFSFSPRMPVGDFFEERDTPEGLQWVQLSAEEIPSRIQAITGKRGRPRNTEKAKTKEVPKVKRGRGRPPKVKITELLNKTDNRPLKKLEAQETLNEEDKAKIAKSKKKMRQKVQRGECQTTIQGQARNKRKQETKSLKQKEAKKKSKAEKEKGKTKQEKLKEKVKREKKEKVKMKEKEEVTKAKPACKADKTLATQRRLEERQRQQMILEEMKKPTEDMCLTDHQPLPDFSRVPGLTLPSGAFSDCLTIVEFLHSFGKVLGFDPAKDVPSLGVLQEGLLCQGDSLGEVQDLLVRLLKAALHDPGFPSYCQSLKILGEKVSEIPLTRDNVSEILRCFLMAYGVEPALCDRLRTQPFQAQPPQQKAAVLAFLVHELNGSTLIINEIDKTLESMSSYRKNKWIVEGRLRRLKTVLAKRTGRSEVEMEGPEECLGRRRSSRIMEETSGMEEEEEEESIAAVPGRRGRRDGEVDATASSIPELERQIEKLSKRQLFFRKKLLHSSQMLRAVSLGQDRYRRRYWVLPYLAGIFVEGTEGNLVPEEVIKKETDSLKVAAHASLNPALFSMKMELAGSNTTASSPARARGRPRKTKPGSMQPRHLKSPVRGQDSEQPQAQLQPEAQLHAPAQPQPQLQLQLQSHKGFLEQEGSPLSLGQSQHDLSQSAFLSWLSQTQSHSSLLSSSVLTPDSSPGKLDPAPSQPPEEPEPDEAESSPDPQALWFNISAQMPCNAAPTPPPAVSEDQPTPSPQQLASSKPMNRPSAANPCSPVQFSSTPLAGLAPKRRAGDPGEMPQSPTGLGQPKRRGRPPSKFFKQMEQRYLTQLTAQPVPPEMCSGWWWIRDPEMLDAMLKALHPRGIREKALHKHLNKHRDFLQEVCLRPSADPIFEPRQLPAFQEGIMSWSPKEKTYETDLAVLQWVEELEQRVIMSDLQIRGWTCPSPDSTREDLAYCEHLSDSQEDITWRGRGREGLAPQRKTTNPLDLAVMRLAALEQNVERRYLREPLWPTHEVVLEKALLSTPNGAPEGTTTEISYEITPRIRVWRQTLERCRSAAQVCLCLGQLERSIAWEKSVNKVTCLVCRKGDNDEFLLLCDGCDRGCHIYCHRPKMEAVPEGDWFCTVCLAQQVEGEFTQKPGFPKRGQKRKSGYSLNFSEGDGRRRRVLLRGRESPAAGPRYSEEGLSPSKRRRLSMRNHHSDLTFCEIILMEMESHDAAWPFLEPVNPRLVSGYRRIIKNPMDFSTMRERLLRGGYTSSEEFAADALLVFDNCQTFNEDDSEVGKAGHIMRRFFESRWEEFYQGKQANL

For COc1cc2c(cc1-c1c(C)noc1C)[nH]c1nc(C)nc(-c3ccnc4ccccc34)c12, the IC50 [1] was 7.2 nM, the Ki [1] was 1.4 nM and the Activity (Mus musculus [2]) was “Non-Toxic”. For the same molecule, the AUC(0-t) [3] was 29500 ng·h/mL, the AUC(0-t) [4] was 6340 ng·h/mL and the Vd [5] was 2 L/kg. For the same molecule, the clearance [6] was 13.2 mL/min/kg, the half-life [7] was 1.6 h and the t1/2 [8] was greater than 1 h. For the same molecule, the Kd [9] was 4.5 nM, the Kd [10] was 0.9 nM and the Kd [11] was 0.69 nM. For the same molecule, the Kd [12] was 1.8 nM, the Kd [13] was 15 nM and the Kd [14] was 9.7 nM. For the same molecule, the Kd (CREB-binding protein) was 520 nM, the Kd [15] was greater than 4000 nM and the Kd [16] was greater than 4000 nM. For the same molecule, the Kd [17] was greater than 4000 nM, the Kd (Peregrin) was greater than 4000 nM and the Kd [18] was greater than 4000 nM. For the same molecule, the Kd (Protein polybromo-1 [19]) was greater than 4000 nM, the Kd (Protein polybromo-1 [20]) was greater than 4000 nM and the Kd [21] was greater than 4000 nM. For the same molecule, the Kd [22] was greater than 4000 nM, the Kd [23] was greater than 4000 nM and the IC50 (HCC1143) was greater than 2000 nM. For the same molecule, the IC50 (HCC1937) was greater than 2000 nM, the Activity (Mus musculus [24]) was “Non-Toxic” and the Activity (MV4-11) was “Dose-dependent effect”.
